# Active and inactive are the calls of the source. The calls are words filed in the database; no cut-off is given here.
# Assays:
# THP-1 = experiment: Antiproliferative activity against human THP1 cells after 48 hrs by MTT assay; type: functional; details: THP-1, 48 h, read-out: ED50 (the source's name)
# How it was run: (§1)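 Human leukemia cell lines were tested for antiproliferative activity by MTT assay and by radioactive thymidine incorporation. Results are given as ED₅₀ in μg/mL.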
# [1] = Antiproliferative activity against human NAMALWA cells after 48 hrs by MTT assay; type: functional; details: NAMALVA, read-out: ED50 (the source's name); how it was run: as §1
# [2] = Toxicity in Artemia salina; type: organism-based; details: in vivo
# [3] = Antiproliferative activity against human SUP-B15 cells after 48 hrs by MTT assay; type: functional; details: SUP-B15, 48 h, read-out: ED50 (the source's name); how it was run: as §1
# U-937 = experiment: Antiproliferative activity against human U937 cells after 48 hrs by MTT assay; type: functional; details: U-937, 48 h, read-out: ED50 (the source's name); how it was run: as §1
# MOLT-3 = experiment: Antiproliferative activity against human MOLT3 cells after 48 hrs by MTT assay; type: functional; details: MOLT-3, 48 h, read-out: ED50 (the source's name); how it was run: as §1
# L-428 = experiment: Antiproliferative activity against human L428 cells after 48 hrs by MTT assay; type: functional; how it was run: as §1
SMILES,EC50 (THP-1),EC50 [1],LC50 [2],EC50 [3],EC50 (U-937),EC50 (MOLT-3),"EC50 (L-428; L-428, 48 h, read-out: ED50 (the source's name))",Activity (L-428)
C/C=C/C=C/C(=O)N1CC[C@@]23c4ccccc4N[C@@H]4N(C)c5cccc6c5[C@@]42CCN([C@@H]13)[C@@H]6[C@H]1OC1(C)C [COMMUNESIN B],11.4 µg/mL,9.9 µg/mL,0.3 µg/mL,7.2 µg/mL,10.4 µg/mL,8.1 µg/mL,> 20 µg/mL,
C/C=C/C=C/C(=O)N1CC[C@@]23c4ccccc4N[C@@H]4Nc5cccc6c5[C@@]42CCN([C@@H]13)[C@@H]6[C@H]1OC1(C)C [COMMUNESIN C],13.1 µg/mL,8.2 µg/mL,1.96 µg/mL,10.8 µg/mL,11.3 µg/mL,8.6 µg/mL,,inactive
C/C=C/C=C/C(=O)N1CC[C@@]23c4ccccc4N[C@@H]4N(C=O)c5cccc6c5[C@@]42CCN([C@@H]13)[C@@H]6[C@H]1OC1(C)C [COMMUNESIN D],16.2 µg/mL,14.6 µg/mL,0.57 µg/mL,9 µg/mL,13.1 µg/mL,9.9 µg/mL,,inactive

# — ChEMBL document CHEMBL1146462, “New communesin derivatives from the fungus Penicillium sp. derived from the Mediterranean sponge Axinella verrucosa” (J Nat Prod, 2004)
